The results in this text go back to PubChem BioAssay AID871 (The Scripps Research Institute Molecular Screening Center, 2007).

Out of some 190,000 compounds screened, about 1,800 (0.95%) were called active. What follows is part of a selection rich in actives, with near analogues and random picks from the rest. A number with no mark means an inactive call.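 Rule for the calls: active = activation above the screen-wide mean of compound activation plus 3 SD (cut at about 130% in these data); inactive = the rest.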

The nature of this assay: enhancers of STAT3 transcriptional signaling – U3A cells, luciferase, luminescence, MLSCN library, primary screen (AID 871).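 Note: 0% = background luminescence of wells with medium and substrate only.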 Conditions: IL-6 STAT3-luciferase reporter, at 5.6 µM, active compounds read high, 100% = signal with IL-6 EC80 alone. The essentials:
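system = STAT3-luciferase reporter U3A cells | reagent = IL-6 stimulus at 33 ng/mL final | timing = 1 h compound pre-exposure, 6 h IL-6 stimulation, 37 °C | measured by = luminescence | evaluation = % activation versus median of IL-6-stimulated wells | control set = IL-6-only wells as 100% reference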
In general terms: In a reporter assay the amount or activity of a reporter protein is the signal.
In the case of `Cc1ccccc1NC(=O)CNc1ccccc1N1CCCCC1`, the activation (% of control) is 101%.

Turning to `O=C(Nc1nnc(SCc2ccccc2Cl)s1)c1cccc([N+](=O)[O-])c1`, the activation (% of control) was 109%. Under `O=C(c1ccc2ccccc2n1)N1CCN(c2ccccc2Cl)CC1` stands 135% (active); under `CC(C)(C)c1ccc(NC(=O)COC(=O)CCc2nc3ccccc3c(=O)[nH]2)cc1`, 95.4%. Then `CCOC(=O)CC(=O)CSc1nc(-c2ccccc2)cc(-c2ccc(Cl)cc2)c1C#N`, with 98.1%; and `CCOc1ccc(-n2c(SCC(=O)NC3CCS(=O)(=O)C3)nnc2-c2cccnc2)cc1` (stereo not drawn), with 99.7%; and `C=CCn1c(-c2sc(-c3ccccc3)nc2C)n[nH]c1=S`, with 94.6%. Under `O=C(NCc1cccs1)C1CCN(S(=O)(=O)c2ccc(Cl)cc2)CC1` stands 104%; under `CCCS(=O)(=O)N1CCC(CCOc2ccccc2)(C(=O)OCC)CC1`, 95.8%; under `CSc1nc2sc3c(c2c(=O)[nH]1)CCc1ccccc1-3`, 136% (active).

In the case of `O=C(/C=C/c1ccccc1)Nc1nnc(SCC(=O)c2ccc3ccccc3c2)s1`, the activation (% of control) was 104%. Then `O=C(CCC(=O)NNc1nc2ccccc2c2nc(-c3ccccc3)nn12)NCCCN1CCCC1=O`, with 112%; and `Cc1ccc(OCc2n[nH]c(=S)n2-c2ccccc2)cc1`, with 105%.

As for `c1ccc(-c2nnc(SCc3nc4ccccc4[nH]3)o2)cc1`, the activation (% of control) was 109%. Then `CC(C)OCCCNC(=S)N1CCC(C(=O)c2ccc3c(c2)OCCO3)CC1`, with 102%; and `O=C(NNC1=C(C(=O)C(F)(F)F)CCC1)c1ccncc1`, with 95.6%. Consider `O=C(COc1ccccc1)Nc1ccc(N2CCN(C(=O)c3cccs3)CC2)cc1`, for which the activation (% of control) was 93.1%. Under `Clc1cccc(-c2nc3nc4ccccc4nc3n2Cc2ccco2)c1` stands 135% (active); under `COc1cc(-c2nnn(CC(=O)NCc3ccccc3)n2)cc(OC)c1OC`, 99.5%. Under `CCOc1ccc2c(=O)c(-c3ccc4c(c3)OCCCO4)c(C)oc2c1` stands 98.4%. On to `Cc1nc(NC(=O)CN(C)S(=O)(=O)c2ccc(Cl)cc2)sc1C`, for which the activation (% of control) was 106%. Under `O=C(CCc1nnc(CCCCc2ccccc2)o1)NC(c1cccnc1)C(F)(F)F` (stereo not drawn) stands 104%; under `CC(C)CCN1C(=O)c2ccc(C(=O)Nc3cccc(S(N)(=O)=O)c3)cc2C1=O`, 93.1%; under `CCCCCC1CCC(c2nnc(SCC(C)=O)o2)CC1` (stereo not drawn), 101%. Then `COC(=O)c1[nH]c2ccccc2c1NC(=O)CN1CCCc2ccccc21`, with 154% (active).

Turning to `CSCCC(Nc1nc2ccccc2s1)C(=O)O` (stereo not drawn), the activation (% of control) is 99.7%. `O=C(Nc1ccc2cn[nH]c2c1)c1ccc(S(=O)(=O)N2CCOCC2)cc1`: the activation (% of control) was 135% (active). Under `COc1ccc(C2C(C(C)=O)=C(O)C(=O)N2Cc2cccnc2)cc1` (stereo not drawn) stands 100%. For the compound `C/C(=C\c1ccco1)CN1CCC(N2CCC(C(=O)N3CCOCC3)CC2)CC1`, the activation (% of control) is 110%. On to `CC(=O)Nc1ccc(S(=O)(=O)N2CCN(c3ccc([N+](=O)[O-])c(NCCN4CCOCC4)c3)CC2)cc1`, for which the activation (% of control) is 104%. Then `COc1ccc(Cl)cc1NC(=O)c1oc(C)nc1C`, with 162% (active); and `CCOc1ccc(-n2c(O)c(/C=N/c3ccnn3Cc3ccncc3)c3ccccc3c2=O)cc1`, with 105%; and `c1ccc(C2c3[nH]c4ccccc4c3CCN2Cc2cccn2-c2cccnc2)nc1` (stereo not drawn), with 94%.

In the case of `COc1cc(OC)cc(C(=O)N[C@H](C(=O)OCC(=O)NC(C)c2ccccc2)C(C)C)c1` (stereo partly drawn), the activation (% of control) is 102%. Under `Cc1nc2ccccc2cc1O` stands 163% (active); under `Cc1cccc(/C=N/NC(=O)CNc2cccc3ccccc23)n1`, 114%; under `O=C(NCCCO)/C(=C\C=C\c1ccccc1)NC(=O)c1ccccc1Cl`, 101%.

`C/C(=N\NC(=O)CCn1nc(C)cc1C)C(C)(C)C`: the activation (% of control) was 95.6%. Under `CC(C)OCCCNc1ncnc2c1[nH]c1ccc(F)cc12` stands 36.3%; under `CC(=O)N1N=C(c2ccccc2)OC1c1cccnc1` (stereo not drawn), 103%. Then `CCCCOc1ccc(NC(=O)[C@@H]2CCCN2C(=O)C2CCN(S(=O)(=O)c3ccc(C)cc3)CC2)cc1`, with 102%; and `C#CCCCc1nc2ccccc2c(=O)n1N`, with 96.4%; and `O=C(O/N=C(/c1ccccc1)c1ccncc1)c1ccccc1[N+](=O)[O-]`, with 113%. Regarding `CC(=O)Nc1ccc(Nc2nc3c(S(=O)(=O)c4ccc(C)c(C)c4)nnn3c3ccccc23)cc1`, the activation (% of control) is 95.2%. Under `CCOC(=O)C1CCN(C(=O)c2oc3ccc(S(=O)(=O)N4CCCCCC4)cc3c2C)CC1` stands 89.9%; under `CCCCC(=O)Nc1nc(C)c(-c2csc(Nc3ccc(Cl)cc3)n2)s1`, 149% (active); under `CCC1CCCCN1C(=S)Nc1ccc(SC(F)F)cc1` (stereo not drawn), 94.3%.

For `CCC(C)NC(=O)CN(C1CCCCC1)S(C)(=O)=O` (stereo not drawn), the activation (% of control) was 105%. Then `NC1=NC(=O)C(Cc2cccc(Cl)c2Cl)S1` (stereo not drawn), with 98.2%; and `CC(C)C(C)(C#N)NC(=O)CSc1nc2scc(-c3ccccc3)c2c(=O)[nH]1` (stereo not drawn), with 108%; and `C=CCn1c(-c2ccc3[nH]c(C)c(C)c3c2)n[nH]c1=S`, with 80.2%. Then `Cc1nc(N=C(N)N)nc2c(C)cccc12`, with 168% (active). On to `COc1ccccc1-c1nnc(NC(=O)c2ccc3ncsc3c2)o1`, for which the activation (% of control) is 146% (active). `Cc1ccc(-c2cc(C(=O)N3CCc4ccccc4C3)no2)cc1`: the activation (% of control) was 98.3%. Under `CNc1nc(Nc2ccc(C)c(Cl)c2)nc(N)c1[N+](=O)[O-]` stands 132%; under `COc1cccc(/C=C(/CC(=O)Nc2ccc(N3CCOCC3)cc2)c2nc3ccccc3s2)c1`, 143% (active). Then `COC(=O)/C(C#N)=C/c1occc1C`, with 94.2%; and `COc1ccc(Cl)cc1N(CC(=O)N1CCCCC1)S(C)(=O)=O`, with 99%; and `O=C(CC1SCCNC1=O)Nc1ccc(Cl)cc1` (stereo not drawn), with 105%. Then `CSCCC(NC(=O)c1ccco1)C(=O)OCC(=O)Nc1ncc(Cl)c(C)c1Cl` (stereo not drawn), with 145% (active); and `Cc1cc(C(=O)NNC(=S)Nc2ccccc2C)cs1`, with 100%; and `CCN(CC)CCN(C(=O)c1ccc(N2C(=O)CCC2=O)cc1)c1nc2cc3c(cc2s1)OCO3`, with 107%. For `COc1ccccc1N1CCN(C(=O)c2ccc(Cl)c(S(=O)(=O)N3CCCC3)c2)CC1`, the activation (% of control) is 97%. As to `CC(C)CNC(=O)COC(=O)/C=C/c1ccco1`, the activation (% of control) is 105%. Under `Cn1c(=O)c2cc(S(=O)(=O)NCCC(=O)Nc3ccc(F)cc3F)ccc2n(C)c1=O` stands 109%. Then `O=[N+]([O-])c1ccccc1Nc1ccc(O)cc1`, with 104%. For the compound `COc1ncnc2sc3c(c12)CCCC3`, the activation (% of control) was 104%.

Take `CCOC(=O)c1cnc2c(c(C)nn2CC)c1Cl`: the activation (% of control) is 107%.

On to `O=C1NC(c2ccccc2)=NC1(Nc1ccccn1)C(F)(F)F` (stereo not drawn), for which the activation (% of control) was 100%. Under `CC(=O)c1c(C)[nH]c(C(=O)NCc2ccc(C)cc2)c1C` stands 92.2%; under `CC(=O)Nc1ccc(Nc2c3ccccc3nc3ccccc23)cc1`, 218% (active). Under `CC(C)CNC(=O)COC(=O)/C=C/c1ccccc1[N+](=O)[O-]` stands 145% (active); under `COc1cccc2c1CCC(NC(C)=O)C2=O` (stereo not drawn), 104%.

Take `S=C(NCCc1ccccc1)N1CCn2cccc2C1c1ccncc1` (stereo not drawn): the activation (% of control) was 103%.

As to `CC(=O)Nc1cccc(NC(=O)c2c(-c3ccccc3)noc2C)c1`, the activation (% of control) was 88.8%. Regarding `Nc1ccc(S(=O)(=O)Nc2nccc(/C=C/c3ccc(Br)s3)n2)cc1`, the activation (% of control) was 92.4%. With `COc1ccc(-c2csc(NC(=O)COC(=O)Cc3ccc(Cl)cc3Cl)n2)cc1`, the activation (% of control) was 100%.

As to `CCOC(=O)N1CCN(CC(=O)Nc2cc(C)nn2-c2nc3ccccc3s2)CC1`, the activation (% of control) was 162% (active). Under `O=[N+]([O-])c1cccc(Nc2c3ccccc3nc3ccccc23)c1` stands 109%.

With `Cc1ccn(-c2cccc(-n3ccc(C)n3)n2)n1`, the activation (% of control) is 93.6%. Under `O=C(NC1CCCCC1)N1CCc2[nH]c3ccccc3c2C1` stands 96%; under `CCOC(=O)c1c(/N=C/c2cc(C)ccc2O)sc2c1CCC2`, 99.7%; under `Oc1ccc(Cl)cc1/C=N/c1nc2ccccc2[nH]1`, 143% (active). Under `Cn1nnnc1NCc1ccc(Cl)c(Cl)c1` stands 101%; under `Cc1cc(C)cc(OCC(=O)NCc2cc(C)nc3ccccc23)c1`, 92.5%; under `COc1ccc(/C=N/n2c(C)cc(C)cc2=O)cc1`, 83.5%. Then `Cc1cc2oc(=O)cc(CN3CCN(S(=O)(=O)c4cccs4)CC3)c2cc1C(C)C`, with 98.7%. On to `CSc1nc(N(C)NC(=O)c2cccc(C)c2)c2ccccc2n1`, for which the activation (% of control) is 139% (active). As to `O=C(c1ccncc1)N1CCN(c2ccc3ccccc3n2)CC1`, the activation (% of control) is 90%. Under `O=C(CC1NCCc2ccccc21)Nc1cccc(Cl)c1` (stereo not drawn) stands 100%; under `CC(C)NC(=O)C(=O)NCCCOC(C)C`, 101%. For `COc1ccccc1CCNC(=O)CSc1nnc2ccc(-c3cccnc3)nn12`, the activation (% of control) was 101%. As for `COc1cccc(C(=O)Oc2cc(C)[nH]c(=O)c2[N+](=O)[O-])c1`, the activation (% of control) was 101%.

In the case of `COC(=O)Cc1c(O)ccn(Cc2cccc(C(F)(F)F)c2)c1=O`, the activation (% of control) was 99.8%.

Turning to `COc1cccc2sc(NNC(=O)c3nc4ccccc4s3)nc12`, the activation (% of control) is 120%. Under `CCSc1nnc(-c2cc3c(s2)-c2ccccc2CC3)o1` stands 173% (active). For the compound `Cn1nc(-c2ccc(Cl)cc2)c2cc(C(=O)NCc3ccco3)sc21`, the activation (% of control) was 158% (active).

`Cc1c(N=Nc2ccc(N(C)C)cc2)c(=O)n(-c2ccccc2)n1C`: the activation (% of control) was 115%.
